# Test results reported in ChEMBL document CHEMBL4689842, “EUbOPEN Chemogenomics Library wave 1” (2021).
# Test system: HEK-293T
# Assay: Multiplex assay against HEK293T;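 as to Population Tubulin-Different-Phenotype (%): share of the cells with healthy nuclei that show this phenotype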
# Format: toxicity, cell-based
# Conditions: human
# In short: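 Live cells were stained at seeding with Hoechst33342, BioTracker Green Microtubule Cytoskeleton Dye, MitoTracker Red and Annexin V Alexa Fluor 680, then imaged on a CQ1 microscope at 37°C and 5% CO2 after compound addition. CellPathfinder machine-learning gating split cells into Hoechst high-intensity objects or normal cells. Normal cells were split into healthy, pyknosed or fragmented nuclei, and pyknosed cells into mitotic or apoptotic. Tubulin, mitochondrial-mass and membrane-permeability phenotypes are per cents of healthy-nucleus cells.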
# [1] = 12 h, 1 µM, compound concentration 1 uM, replicate 1
# [2] = 12 h, 1 µM, compound concentration 1 uM, replicate 2
# [3] = 12 h, 10 µM, compound concentration 10 uM, replicate 1
# [4] = 12 h, 10 µM, compound concentration 10 uM, replicate 2
# [5] = 24 h, 1 µM, compound concentration 1 uM, replicate 1
# [6] = 24 h, 1 µM, compound concentration 1 uM, replicate 2
# [7] = 24 h, 10 µM, compound concentration 10 uM, replicate 1
# [8] = 24 h, 10 µM, compound concentration 10 uM, replicate 2
smiles,measurement,setting,value
Cc1nc(N2CC[C@H](O)C2)ncc1-c1cc(C(F)(F)F)cc2[nH]ncc12,Population Apoptotic (%),[1],20%
same,Population Fragmented Nuclei (%),[1],9%
same,Population Healthy Nuclei (%),[1],70%
same,Population Hoechst High Intensity Objects (%),[1],7%
same,Population Membrane Permeable-Phenotype (%),[1],3%
same,Population Mitochondria Different-Phenotype (%),[1],7%
same,Population Mitotic Cells (%),[1],79%
same,Population Normal (%),[1],92%
same,Population Pyknosed Nuclei (%),[1],20%
same,Population Tubulin-Different-Phenotype (%),[1],5%
same,Total Cell Count,[1],628
same,Population Apoptotic (%),[2],8%
same,Population Fragmented Nuclei (%),[2],7%
same,Population Healthy Nuclei (%),[2],87%
same,Population Hoechst High Intensity Objects (%),[2],2%
same,Population Membrane Permeable-Phenotype (%),[2],1%
same,Population Mitochondria Different-Phenotype (%),[2],10%
same,Population Mitotic Cells (%),[2],91%
same,Population Normal (%),[2],97%
same,Population Pyknosed Nuclei (%),[2],4%
same,Population Tubulin-Different-Phenotype (%),[2],9%
same,Total Cell Count,[2],1293
same,Population Apoptotic (%),[3],24%
same,Population Fragmented Nuclei (%),[3],11%
same,Population Healthy Nuclei (%),[3],70%
same,Population Hoechst High Intensity Objects (%),[3],9%
same,Population Membrane Permeable-Phenotype (%),[3],4%
same,Population Mitochondria Different-Phenotype (%),[3],4%
same,Population Mitotic Cells (%),[3],75%
same,Population Normal (%),[3],90%
same,Population Pyknosed Nuclei (%),[3],18%
same,Population Tubulin-Different-Phenotype (%),[3],3%
same,Total Cell Count,[3],699
same,Population Apoptotic (%),[4],5%
same,Population Fragmented Nuclei (%),[4],7%
same,Population Healthy Nuclei (%),[4],88%
same,Population Hoechst High Intensity Objects (%),[4],1%
same,Population Membrane Permeable-Phenotype (%),[4],1%
same,Population Mitochondria Different-Phenotype (%),[4],8%
same,Population Mitotic Cells (%),[4],94%
same,Population Normal (%),[4],98%
same,Population Pyknosed Nuclei (%),[4],4%
same,Population Tubulin-Different-Phenotype (%),[4],4%
same,Total Cell Count,[4],1684
same,Population Apoptotic (%),[5],22%
same,Population Fragmented Nuclei (%),[5],7%
same,Population Healthy Nuclei (%),[5],79%
same,Population Hoechst High Intensity Objects (%),[5],5%
same,Population Membrane Permeable-Phenotype (%),[5],5%
same,Population Mitochondria Different-Phenotype (%),[5],4%
same,Population Mitotic Cells (%),[5],77%
same,Population Normal (%),[5],94%
same,Population Pyknosed Nuclei (%),[5],12%
same,Population Tubulin-Different-Phenotype (%),[5],11%
same,Total Cell Count,[5],702
same,Population Apoptotic (%),[6],3%
same,Population Fragmented Nuclei (%),[6],17%
same,Population Hoechst High Intensity Objects (%),[6],2%
same,Population Membrane Permeable-Phenotype (%),[6],4%
same,Population Mitochondria Different-Phenotype (%),[6],3%
same,Population Mitotic Cells (%),[6],96%
same,Population Normal (%),[6],97%
same,Population Pyknosed Nuclei (%),[6],2%
same,Population Tubulin-Different-Phenotype (%),[6],14%
same,Total Cell Count,[6],1975
same,Population Apoptotic (%),[7],28%
same,Population Fragmented Nuclei (%),[7],10%
same,Population Healthy Nuclei (%),[7],80%
same,Population Hoechst High Intensity Objects (%),[7],5%
same,Population Membrane Permeable-Phenotype (%),[7],12%
same,Population Mitochondria Different-Phenotype (%),[7],1%
same,Population Mitotic Cells (%),[7],71%
same,Population Normal (%),[7],94%
same,Population Pyknosed Nuclei (%),[7],9%
same,Population Tubulin-Different-Phenotype (%),[7],6%
same,Total Cell Count,[7],840
same,Population Apoptotic (%),[8],6%
same,Population Fragmented Nuclei (%),[8],21%
same,Population Healthy Nuclei (%),[8],75%
same,Population Hoechst High Intensity Objects (%),[8],2%
same,Population Membrane Permeable-Phenotype (%),[8],5%
same,Population Mitotic Cells (%),[8],93%
same,Population Normal (%),[8],97%
same,Population Pyknosed Nuclei (%),[8],2%
same,Population Tubulin-Different-Phenotype (%),[8],5%
same,Total Cell Count,[8],2845
